Assay results collected from several papers.
Target: Mitogen-activated protein kinase kinase kinase 10 (MAP3K10, Homo sapiens, UniProt Q02779)
Tested at: 1 µM

read-out | technique | remaining binding [%] | SMILES
binding | competition with immobilised ligand | 86 | CNC(=O)[C@@H]1CC[C@@H](n2c(-c3ccc4cnccc4c3)nc3ccc(C(=O)NCc4cccc(C(N)=O)c4)cc32)C1
cell-free assay | competition with immobilised ligand | 75 | CN(C(=O)c1ccccc1)c1cc(N(C)c2ccc3c(c2)CCc2ccc(C(=O)NCCN4CCOCC4)cc2C3=O)ccc1F
binding |  | 100 | C[C@H]1CCN(c2nccc(-c3cnn4ncccc34)n2)C1
binding | competition with immobilised ligand | 0 | Cc1cnc(Nc2ccc(C(=O)N3CCC(N4CCCC4)CC3)cc2)nc1-c1cc2ccccc2s1
binding | competition with immobilised ligand | 91 | Nc1ncc2c(n1)-c1c([nH]c3ccc(C#CC4CC4)cc13)CCCC2
binding | competition with immobilised ligand | 89 | COc1cnc(Nc2cccc(S(N)(=O)=O)c2)nc1N1CCN(c2ccccc2)CC1
binding | competition with immobilised ligand | 3.5 | O=C(c1ccc(Nc2ncc(Cl)c(-c3cc4ccccc4s3)n2)cc1)N1CCC(N2CCCC2)CC1
cell-free assay | competition with immobilised ligand | 100 | C[C@H](c1cccc(C#N)c1)n1cc(Cl)cc(C(N)=O)c1=N
binding | competition with immobilised ligand | 100 | O=C(NCC1CCOCC1)c1n[nH]cc1NC(=O)c1c(F)cccc1F
binding |  | 100 | CN(C)c1ncc(F)c(-c2cnn3ncccc23)n1
cell-free assay | competition with immobilised ligand | 96 | COc1cc(-c2cn(C3CCc4ccccc4N(CC(F)(F)F)C3=O)nn2)ccc1-n1ccc(C)n1 (stereo not drawn)
binding | competition with immobilised ligand | 100 | CCN1CCN(Cc2ccc(C(=O)Nc3ccc(C)c(Oc4ccc5c(c4)CC(=O)N5)c3)cc2C(F)(F)F)CC1
binding |  | 98 | CN(C)c1nccc(-c2cnn3ncccc23)n1
binding | competition with immobilised ligand | 99 | C=CC(=O)N1CCC(C(=O)NCC(=O)N2CCN(c3nc(-c4cnc(N)nc4C(F)F)nc(N4CCOCC4)n3)CC2)CC1
cell-free assay | competition with immobilised ligand | 100 | CN1CCN(c2cnc3c(C4CCN(C(=O)c5ccc(OC(F)(F)F)cc5N)CC4)ncnc3c2)CC1
binding |  | 92 | N[C@H]1CCN(c2nccc(-c3cnn4ncccc34)n2)C1
binding | competition with immobilised ligand | 21 | O=C(c1ccc(Nc2nccc(-c3cc4ccccc4s3)n2)cc1)N1CCC(N2CCCC2)CC1
cell-free assay | competition with immobilised ligand | 95 | Cc1cc(-n2nc(Cc3cc(F)cc(C(F)(F)F)c3)nc2C)ccc1C(N)=O
binding |  | 78 | COc1ccnn2ncc(-c3ccnc(N(C)C)n3)c12
cell-free assay | competition with immobilised ligand | 97 | COc1ccc2c(c1)O[C@H](c1ccc(OC)c(OC)c1)C[C@@H]2NC(=O)C1(c2ccc3c(c2)OC(F)(F)O3)CC1
binding |  | 72 | CN(C)c1nccc(-c2cnc3ncccn23)n1
